Screening data from PubChem BioAssay.
Most compounds without a hit are left out; they make up all but 2.2% or so of the library.
Hck Nef HTS: inhibitors of human Hck kinase activated by Nef; P08631; Recombinant Hck-YEEI plus Nef, Z-Lyte FRET kinase assay; inhibition, % at 20 µM; 220,000 compounds, 0.68% hits; AID 463187;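 active = Hck-Nef kinase inhibition above about 50%, limit read from the data; inactive = inhibition below that limit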;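 also: 0% = DMSO with Hck plus Nef and 100% = Hck alone without Nef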
eIF4E-4G inh: blocks eIF4E binding to eIF4G; P63073+Q04637; 220,000 compounds, 0.37% hits; inhibition, % at 21.7 µM; TR-FRET eIF4E-eIF4GI(517-606) binding, 2 h;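 active = inhibition above about 30%, limit read from the data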;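 also: 0% = full FRET control wells and 100% = background wells lacking eIF4GI fragment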
Target sequence (P63073 whole entry, looked up, the tested form may be a part): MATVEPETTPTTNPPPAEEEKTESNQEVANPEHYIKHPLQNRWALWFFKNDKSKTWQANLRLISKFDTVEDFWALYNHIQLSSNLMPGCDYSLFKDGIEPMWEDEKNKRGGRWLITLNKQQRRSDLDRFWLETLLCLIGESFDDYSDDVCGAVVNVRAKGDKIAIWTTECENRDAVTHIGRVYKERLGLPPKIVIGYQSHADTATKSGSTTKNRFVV
Target sequence (Q04637 whole entry, looked up, the tested form may be a part): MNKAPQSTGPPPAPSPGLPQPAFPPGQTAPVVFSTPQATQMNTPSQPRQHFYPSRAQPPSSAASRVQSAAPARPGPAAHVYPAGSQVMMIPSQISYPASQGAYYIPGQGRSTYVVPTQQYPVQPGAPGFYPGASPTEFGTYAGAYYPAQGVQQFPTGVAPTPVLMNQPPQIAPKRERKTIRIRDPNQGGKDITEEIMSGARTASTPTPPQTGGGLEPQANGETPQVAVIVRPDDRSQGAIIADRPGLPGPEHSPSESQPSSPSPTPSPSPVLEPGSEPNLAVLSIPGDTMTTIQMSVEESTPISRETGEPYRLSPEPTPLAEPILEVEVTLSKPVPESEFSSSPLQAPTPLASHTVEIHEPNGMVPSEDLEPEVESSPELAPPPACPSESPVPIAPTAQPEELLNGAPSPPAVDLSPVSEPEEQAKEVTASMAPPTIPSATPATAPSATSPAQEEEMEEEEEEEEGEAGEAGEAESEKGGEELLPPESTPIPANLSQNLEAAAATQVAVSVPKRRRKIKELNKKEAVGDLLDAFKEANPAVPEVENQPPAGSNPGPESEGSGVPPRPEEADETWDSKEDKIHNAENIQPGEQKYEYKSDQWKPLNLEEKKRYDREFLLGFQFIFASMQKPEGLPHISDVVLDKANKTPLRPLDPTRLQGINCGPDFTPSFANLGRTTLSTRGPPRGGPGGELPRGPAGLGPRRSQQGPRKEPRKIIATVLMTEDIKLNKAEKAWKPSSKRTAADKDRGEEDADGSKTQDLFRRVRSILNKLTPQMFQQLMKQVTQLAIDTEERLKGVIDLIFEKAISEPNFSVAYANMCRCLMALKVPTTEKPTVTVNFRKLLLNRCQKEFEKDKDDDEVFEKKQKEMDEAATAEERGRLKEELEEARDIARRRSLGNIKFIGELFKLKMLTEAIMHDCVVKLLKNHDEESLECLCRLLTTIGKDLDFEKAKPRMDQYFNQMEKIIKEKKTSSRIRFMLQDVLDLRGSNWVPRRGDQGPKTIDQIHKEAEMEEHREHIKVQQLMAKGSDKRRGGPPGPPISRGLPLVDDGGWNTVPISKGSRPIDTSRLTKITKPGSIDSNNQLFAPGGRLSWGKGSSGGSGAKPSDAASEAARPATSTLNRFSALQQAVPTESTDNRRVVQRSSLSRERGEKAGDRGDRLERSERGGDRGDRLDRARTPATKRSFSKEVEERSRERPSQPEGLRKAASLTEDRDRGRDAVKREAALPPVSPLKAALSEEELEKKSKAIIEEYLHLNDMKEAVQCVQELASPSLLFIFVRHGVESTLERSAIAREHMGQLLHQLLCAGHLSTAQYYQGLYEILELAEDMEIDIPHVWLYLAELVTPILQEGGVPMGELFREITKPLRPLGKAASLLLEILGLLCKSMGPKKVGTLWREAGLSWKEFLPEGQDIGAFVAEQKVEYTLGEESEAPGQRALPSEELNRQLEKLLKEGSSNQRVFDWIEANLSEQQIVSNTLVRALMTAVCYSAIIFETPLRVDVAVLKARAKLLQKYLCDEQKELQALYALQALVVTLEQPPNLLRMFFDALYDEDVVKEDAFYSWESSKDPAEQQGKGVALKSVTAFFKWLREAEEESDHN
PERK inh: blocks human PERK kinase. Q9NZJ5. CHO PERK-DD fusion, SEAP luminescence translation reporter. 220,000 compounds, 0.17% hits. inhibition, % at 5.6 µM;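 active = inhibition above the mean inhibition of all tested compounds plus 3 SD, set separately per screening campaign, cut at about 2.9% in these data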;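 also: PERK kinase domain activated by AP20187 dimerizer at 100 nM; 0% = DMSO with dimerizer and 100% = rapamycin at 8.4 µM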
14-3-3 Bad PPI: disrupts binding of bovine 14-3-3 zeta to phospho-Bad peptide; inhibition, % at 21.7 µM; P63103; TR-FRET 14-3-3zeta/Dy647-pBad peptide displacement, 1 h; 220,000 compounds, 0.71% hits;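 active = inhibition above about 70%, limit read from the data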;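 also: 0% = full 14-3-3 plus peptide FRET controls and 100% = background without 14-3-3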
Biofilm kill mix: mixtures killing C. albicans biofilm | C. albicans biofilm persisters + clotrimazole, fluorescence viability; primary screen in compound mixtures of four per well | inhibition, % at 7.6 µM | 120,000 compounds, 0.02% hits | AID 1242;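 active = inhibition above 30.3% in the primary screen of four-compound pools, then above 30% when the compound was retested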;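 also: compounds exposed to preformed 24 h biofilms for 48 h; 0% = untreated biofilm control and 100% = clotrimazole plus chlorhexidine kill blank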
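System: C. albicans CAF4-2 wild-type biofilms; Medium: RPMI/MOPS medium, pH 7.0; Reagent: Clotrimazole, 50 µg/mL; Times: biofilm formation 24 h, compound exposure 48 h, 37 °C; Detection: 2-h Alamar Blue fluorescence, 535/590 nm excitation/emission; Evaluation: percent inhibition of biofilm viability.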
p97 inhibitor: blocks human p97 ATPase activity. P55072. recombinant p97 ATPase, Kinase-Glo ATP luminescence, 3 h. inhibition, % at 8 µM. 220,000 compounds, 0.42% hits; in the data active = inhibition above about 15%;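 also: 0% = DMSO vehicle and 100% = wells lacking enzyme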
p97 confirm: confirmation of human p97 ATPase inhibitors. shares compounds with p97 inhibitor. recombinant p97 ATPase, Kinase-Glo ATP luminescence. inhibition, % at 8 µM. 760 compounds, 44% hits. AID 1517;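 active = percent inhibition of p97 ATPase above a set limit, the primary screen's mean plus 3 SD, cut at about 15% in these data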;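 also: 0% = DMSO wells and 100% = wells lacking p97 protein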
Numbers without * were called inactive; / = no result shown; [ ] = dose if it differs, or a comment.

SMILES | Hck Nef HTS | eIF4E-4G inh | PERK inh | 14-3-3 Bad PPI | Biofilm kill mix | p97 inhibitor | p97 confirm
O=C(O)CCC(=O)c1ccc2ccc3cccc4ccc1c2c34 | 12 | 4 | 1 | 7 | 5 | 19* | 25*
COc1ccc(C(c2c(C)[nH]n(-c3ccccc3)c2=O)c2c(C)[nH]n(-c3ccccc3)c2=O)cc1OC | 0 | -3 | 0 | 2 | 11 | 30* | 5
CC(=O)Oc1ccc2oc(/C=C/N(C)C)c([N+](=O)[O-])c2c1 | 0 | 5 | 0 | -13 | / | 0 | /
CC1=NN(c2ccc(C)cc2C)C(=O)C1C(c1cccc(O)c1)C1C(=O)N(c2ccc(C)cc2C)N=C1C (stereo not drawn) | 3 | 4 | 1 | -27 | 19 | 23* | 6
CCCCCOCC1CC(C/C(C)=N/NC(N)=S)C(=O)O1 (stereo not drawn) | 3 | 1 | 2 | 8 | 4 | -3 | /
CCOC(=O)C1=C(c2ccccc2)NC(N)=NC1c1ccc(OCc2ccc(C(=O)OC)cc2)cc1 (stereo not drawn) | -164 | 28 | 1 | 90* | 9 | 33* | 35*
CC(C)NC(=O)c1cc(-n2cnnc2)ccc1Cl | 1 | -2 | 2 | -10 | / | -4 | /
Cc1ccc(OCCOCCN2CCN(C)CC2)c([N+](=O)[O-])c1 | 19 | 4 | 1 | 56 | 19 | 5 | /
NC(=S)NNc1cccc2cccnc12 | 18 | -4 | 1 | -22 | 21 | 16* | 11
Cc1ccc2c(C(=O)CN3CCSCC3)c(C)[nH]c2c1 | -3 | -3 | 1 | -14 | / | -1 | /
O=C(NCCN1CCOCC1)c1ccc2c(c1)N(Cc1cccc(F)c1)C(=O)c1ccccc1S2 | -11 | 0 | 0 | 68 | 11 | -5 | /
O=C(COC(=O)c1cc[n+]([O-])cc1)Nc1ccc([N+](=O)[O-])cc1 | 26 | -2 | 0 | -2 | 9 | 7 | /
O=C1NCCCC2c3cc(O)c4ccccc4c3OC12N1CCCCC1 (stereo not drawn) | 2 | 13 | 1 | -11 | / | 34* | 14
CCOC(=O)c1cc(-c2ccc(C#N)cc2)nc2c1c(C)nn2CCC#N | -2 | 4 | 0 | 4 | / | -3 | /
Cc1cc(Nc2ccccc2)nc(-c2ccccc2O)n1 | 1 | 5 | 0 | -11 | / | 25* | 40*
Nc1c(C(=O)Nc2ccccc2)sc2nc(-c3ccco3)ccc12 | -1 | 2 | 1 | 76*[fluorescence artefact?] | / | 19* | 18*
CCOc1ccc2[nH]c(=O)c(CN(CCN3CCCC3)C(=S)Nc3ccccc3OCC)cc2c1 | 19 | 3 | 0 | -8 | 9 | 7 | /
Cc1cccc(NNC(=O)C2CCC2)c1 | -3 | 2 | 0 | -7 | 19 | 5 | /
O=C(O)CCCCCN=Cc1c(O)c2ccccc2oc1=O | 19 | 0 | 1 | -4 | -5 | 5 | /
COc1ccccc1N1CCN(Cc2cc(=O)n3ccsc3n2)CC1 | 1 | 2 | 0 | -16 | / | 16* | 9
Cc1cccc(NC(=O)CN2CCC(NC(=O)C3CCCCC3)CC2)c1C | 5 | 4 | 1 | 6 | 4 | 2 | /
Cc1cc(Br)ccc1OCCN1CC(C)OC(C)C1 (stereo not drawn) | 3 | -7 | 0 | 33 | -10 | -2 | /
CC(C)(C)[C@H]1C=C(C(=O)NCc2nc3ccccc3[nH]2)O[C@@H](OCc2ccc(CO)cc2)C1 | 25 | -4 | / | -8 | 13 | / | /
Cc1ccc(N2C(=O)CSC2c2cccnc2)c(Cl)c1 (stereo not drawn) | -4 | 5 | -1 | 7 | 0 | 5 | /
Cc1cccc(-n2ccnc2CN2CCC(CO)(Cc3ccccc3)CC2)c1 | 16 | -2 | -1 | -6 | 24 | -6 | /
COc1ccc(CCCC(=O)Nc2ccccc2F)cc1 | 1 | 14 | 0 | 2 | 5 | 0 | /
CC1=NN(c2nc(-c3ccc(Cl)cc3)cs2)C(=O)C1 | -1 | 4 | -1 | 4 | / | 16* | 7
